In the library only some 3.1% were active in any assay of this set; here they are far more common.
PREPL inh – inhibitors of human prolyl oligopeptidase-like enzyme PREPL. actives 0.68% (n = 320,000). inhibition, % at 5.96 µM. recombinant PREPL, fluorescence polarization activity-based probe;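 also: 0% = enzyme with DMSO and 100% = wells lacking enzyme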
MEKK3 PB1 HTS – MEKK3-MEK5 PB1 interaction, increase or decrease; Q99759; bead-based flow cytometry, Alexa488-MEK5 binding to MEKK3; actives lie on both sides; 0 = blocked by unlabeled MEK5, 100 = vehicle; binding response (% of control), % at 10 µM; actives 1.4% (n = 290,000); AID 1529;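 active = binding response more than 3 SD above or below the average of its plate-row segment, actives on both sides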;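 also: Alexa488 bead fluorescence after subtracting the streptavidin-only scavenger bead signal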
Apaf1 inhib – blocks human Apaf-1 apoptosome activity. O14727. reconstituted apoptosome caspase-3 activity, DEVD-Rh110 fluorescence. inhibition, % at 20 µM. actives 0.71% (n = 330,000). AID 489030; active = inhibition of at least 40% at 20 µM;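 also: plate controls were DMSO wells for no effect and DEVD-CHO caspase inhibitor wells for full effect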
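Material: reconstituted apoptosome with Apaf-1, cytochrome c, caspase-9, procaspase-3, dATP / Buffer or medium: pH 7.5 Hepes buffer with CHAPS, BSA, DTT / Also added: cytochrome c with DEVD-Rh110 / Schedule: compound with Apaf-1, dATP, procaspase-3 30 min, then 50 min reaction, room temperature / Technique: rhodamine 110 fluorescence at Ex 480/Em 540 nm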
UBC13 inh – blocks human UBC13 polyubiquitin chain formation; P61088; TR-FRET; inhibition, % at 20 µM; actives 0.47% (n = 330,000); in the data active = inhibition above about 45%, passing the limit was not always enough
Target sequence (P61088 whole entry, looked up): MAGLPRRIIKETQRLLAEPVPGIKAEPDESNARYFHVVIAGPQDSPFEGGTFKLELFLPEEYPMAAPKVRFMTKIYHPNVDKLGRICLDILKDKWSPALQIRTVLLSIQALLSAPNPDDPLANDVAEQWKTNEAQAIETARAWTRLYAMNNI
MEKK2mut PB1 HTS – signal of MEK5 binding to mutant human MEKK2 PB1 domain. bead flow cytometry, Alexa488-MEK5 binding to MEKK2 mutant. percent response, % at 10 µM. actives 0.35% (n = 290,000); in the data active = percent response above about 24%, passing the limit was not always enough
MEKK2 WT-MEK5 – raises or lowers MEK5 binding to wildtype human MEKK2 PB1 domain. AID 1531. binding response (% of control), % at 10 µM. actives 1.1% (n = 290,000). bead flow cytometry, Alexa488-MEK5 binding to MEKK2 WT; actives lie on both sides. Q9Y2U5; in the data active = binding response below about 67% or above about 130%
PREPL inh cf – human PREPL inhibition, confirmation; inhibition, % at 5.96 µM; recombinant PREPL, fluorescence polarization activity probe; AID 2803; shares compounds with PREPL inh; actives 67% (n = 2,000);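 also: 0% = protein with DMSO and 100% = wells lacking protein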
Active calls of the source: *; x = no result shown. Rule as the data show it, unless noted: active = inhibition above about 43%; inactive = the rest.

SMILES	PREPL inh	MEKK3 PB1 HTS	Apaf1 inhib	UBC13 inh	MEKK2mut PB1 HTS	MEKK2 WT-MEK5	PREPL inh cf
Cc1c(Cl)cccc1NC(=O)c1cccnc1	-9	100	-1	7	0	99	x
COc1ccc2c(c1)CC1c3c(cc4c(c3-2)OCO4)CC[N+]1(C)[O-] (centres undefined)	55*	93	17	-42	-4	96	20
COc1cc(-c2nnc3sc(Cc4ccc(Cl)cc4)nn23)cc(OC)c1OC	54*	x	-6	23	x	x	52*
CC(C)CN(C(=O)COC(=O)c1ccc(-c2ccccc2)cc1)C1CCS(=O)(=O)C1 (centres undefined)	48*	94	13	-5	-7	90	40
c1ccc(-c2nc3ccccn3c2NC2CCCC2)nc1	63*	101	8	6	-1	98	65*
O=[N+]([O-])c1ccccc1CSc1ccccn1	-10	106	-3	3	0	99	x
COc1ccccc1Nc1c2c(nc3ccc(N)cc13)CCCC2	44*	100	9	-9	-2	103	27
CN1C(=O)c2ccccc2C(C(=O)O)C1c1cccc(Cl)c1 (centres undefined)	8	101	2	-5	-2	100	x
COc1ccc(CN2CCNC(=O)C2CC(=O)NCC2CCOCC2)c(F)c1 (centres undefined)	6	101	-4	2	3	105	x
Cc1cc(C(=O)CCC(=O)N(C)CC(=O)Nc2ccc(OC(F)(F)F)cc2)c(C)s1	x	x	19	-11	x	x	x
Cc1ccc(OCC(=O)Nc2ccc(S(=O)(=O)N3CCOCC3)cc2)c(Br)c1	0	100	23	-3	-6	96	x
CCN(CCN(C)C)C(=O)C1CCN(S(=O)(=O)c2c(C)noc2/C=C/c2ccccc2F)CC1	44*	102	22	4	11	117	42
CCCn1cnc2cc(NCc3ccc(Br)cc3)ccc21	49*	97	15	12	3	104	46*
CC(=O)N(C)c1nnc(-c2cnccn2)s1	-1	x	-5	2	x	x	x
Cc1ccc2nc(-c3ccncc3)c(Nc3ccccc3)n2c1	-9	95	-3	16	-2	95	x
C[n+]1ccccc1/C=C/c1cc(Br)ccc1O	44*	98	18	-21	7	104	30
COCCCNC(=O)/C(C#N)=C/c1c(N2CCN(c3ccccc3)CC2)nc2c(C)cccn2c1=O	44*	108	26	-3	6	108	32
CCOC(=O)N1CCN(C(=O)c2oc3ccc(S(=O)(=O)N(CC)CC)cc3c2C)CC1	1	105	9	0	0	106	x
Cc1ccc(S(=O)(=O)N2CCN(Cc3cc(=O)n4ccccc4n3)CC2)c(C)c1	14	x	-1	-7	x	x	x
N=C1/C(=C\c2ccc(OC(=O)c3ccccc3Cl)cc2)C(=O)N=C2SC(N3CCOCC3)=NN12	53*	100	19	-29	1	98	16
Cc1ccc2c(c1)c(C)cc[n+]2Cc1ccccc1	50*	103	8	14	7	119	29
CCN(CC(=O)Nc1ccc(S(=O)(=O)N2CCCC2)cc1)CC(=O)Nc1ccccc1C(F)(F)F	15	x	16	15	x	x	x
CC(C)Nc1ccc(Nc2ccnc3cc4ccccc4cc23)cc1	60*	109	16	-93	80*	208*	62*
Cc1ccc(C)c(Nc2cc(C)nc3ccccc23)c1	44*	x	-1	3	x	x	38
